These results are taken from ChEMBL document CHEMBL2176920, “Structure-based selectivity optimization of piperidine-pteridine derivatives as potent Leishmania pteridine reductase inhibitors” (J Med Chem, 2012).

For data set [1], the target named is T1, Thymidylate synthase (Homo sapiens, UniProt P04818). Kind of data set: Inhibition of human TS at 15 uM by spectrophotometric analysis. The procedure, abridged:
(§1)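 Purified human enzymes screened in continuous spectrophotometric assays. DMSO was kept below the level affecting activity: under 5% for hDHFR and under 8% for hTS.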
Target sequence in this assay (P04818 2-313 limits assumed): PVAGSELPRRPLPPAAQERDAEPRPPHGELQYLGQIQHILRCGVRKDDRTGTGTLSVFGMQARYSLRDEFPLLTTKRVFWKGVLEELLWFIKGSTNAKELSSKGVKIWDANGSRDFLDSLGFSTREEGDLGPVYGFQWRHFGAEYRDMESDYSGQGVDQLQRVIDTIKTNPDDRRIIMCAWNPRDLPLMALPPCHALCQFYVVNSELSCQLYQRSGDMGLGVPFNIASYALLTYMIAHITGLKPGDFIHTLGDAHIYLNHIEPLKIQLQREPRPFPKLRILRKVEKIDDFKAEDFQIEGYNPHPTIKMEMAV

Data set [2] concerns the target T1, Thymidylate synthase. Kind of data set: Inhibition of human TS at 30 uM by spectrophotometric analysis. The procedure, abridged: as §1
Target sequence in this assay (P04818 2-313 limits assumed): as above
The target of data set [3] is T2, Dihydrofolate reductase (Homo sapiens, UniProt P00374).
T2 sequence (P00374 whole entry): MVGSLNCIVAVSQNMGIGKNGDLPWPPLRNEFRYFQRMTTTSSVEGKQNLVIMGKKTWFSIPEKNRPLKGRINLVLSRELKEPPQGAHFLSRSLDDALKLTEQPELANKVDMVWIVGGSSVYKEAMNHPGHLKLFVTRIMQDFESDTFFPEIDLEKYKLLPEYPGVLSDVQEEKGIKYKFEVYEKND
The experiment in a line: Inhibition of human DHFR by spectrophotometric analysis.

Data set [4] concerns the target T1, Thymidylate synthase. The experiment in a line: Inhibition of human TS by spectrophotometric analysis.
Target sequence in this assay (P04818 whole entry): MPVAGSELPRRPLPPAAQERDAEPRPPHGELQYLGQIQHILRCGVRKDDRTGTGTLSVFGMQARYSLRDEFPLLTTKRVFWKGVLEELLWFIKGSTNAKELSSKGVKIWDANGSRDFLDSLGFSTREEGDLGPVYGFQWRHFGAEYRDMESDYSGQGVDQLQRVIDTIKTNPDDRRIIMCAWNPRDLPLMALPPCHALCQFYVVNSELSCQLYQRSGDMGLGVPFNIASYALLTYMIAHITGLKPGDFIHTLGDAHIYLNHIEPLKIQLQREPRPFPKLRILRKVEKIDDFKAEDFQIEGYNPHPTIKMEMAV
Data set [5] concerns Leishmania mexicana. The experiment in a line: Inhibition of pteridine reductase in Leishmania mexicana promastigote assessed as increase in pyrimethamine-induced growth inhibition by measuring parasite growth at 50 ug/mL. The arrangement: scale not given: the % may be the effect or the level left. Put shortly:
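Promastigotes plated at 10^6 cells/mL, leaving exponential and entering stationary phase. Exposed to compound at 50 μg/mL alone or together with pyrimethamine at 30 μg/mL. Percent growth inhibition with compound alone compared with that of each compound plus PYR.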

The subject of data set [6] is Leishmania major. The experiment in a line: Antiparasitic activity against Leishmania major promastigotes assessed as parasite growth at 50 ug/mL. The format is functional. The procedure, abridged:
(§2)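 Promastigotes grown from 10^5 parasites/mL and harvested in exponential phase at 2 × 10^7/mL. For the assay they were plated at 10^6 cells/mL in 96-well format, so cells were leaving exponential phase for stationary phase. Compound was given at 50 μg/mL alone or together with pyrimethamine at 30 μg/mL. Percent growth inhibition was compared between the single agent and the combination.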

Data set [7] has as its system Leishmania mexicana. Kind of data set: Antiparasitic activity against Leishmania mexicana promastigotes assessed as parasite growth at 50 ug/mL. The format is functional. Put shortly:
as §2

Data set [8] deals with Leishmania mexicana. Kind of data set: Inhibition of pteridine reductase in Leishmania mexicana promastigote assessed as reduction in cell survival upon H2O2 exposure at ED50 after 48 hrs at 28 degC relative to control. Put shortly: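 L. mexicana promastigotes plated at 10^5 cells/mL and pretreated with compound for 48 h at 28 °C. Then diluted to 2 × 10^4 cells/mL and exposed to increasing H2O2 concentrations for 45 min. Surviving motile parasites counted on a Neubauer grid. Compound-treated, non-H2O2 sample taken as 100%; compared against untreated H2O2-exposed series.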

Data set [9] concerns the target T3, Pteridine reductase 1 (Leishmania major) (UniProt Q01782).
T3 sequence (whole entry): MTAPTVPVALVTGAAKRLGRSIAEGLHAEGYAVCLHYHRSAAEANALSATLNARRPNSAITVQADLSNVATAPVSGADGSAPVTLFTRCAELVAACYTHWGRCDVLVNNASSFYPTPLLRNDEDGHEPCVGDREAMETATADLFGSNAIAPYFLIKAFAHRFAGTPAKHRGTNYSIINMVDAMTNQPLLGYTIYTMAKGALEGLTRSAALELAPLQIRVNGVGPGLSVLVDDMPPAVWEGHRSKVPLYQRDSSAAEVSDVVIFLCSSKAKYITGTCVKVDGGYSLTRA

Data set [10] concerns Leishmania mexicana. The experiment in a line: Inhibition of pteridine reductase in Leishmania mexicana promastigote assessed as increase in pyrimethamine cytotoxicity by Chou-Talalay method.
The nature of data set [11]: Toxicity against human MRC5 cells assessed as growth inhibition. The format is cell-based. The settings on record: read-out: ED50 (the source's name). Put shortly:
(§3)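 MRC-5 human fibroblasts were grown at 37 °C, 5% CO2, in DMEM with 10% heat-inactivated FBS and extra glutamine. Cells were seeded so that control wells were confluent after 72 h of incubation with compound. Alamar Blue optical density was the read-out. Values are mean ± SD of three independent experiments.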

For data set [12], the system named is MRC5. Kind of data set: Toxicity against human MRC5 cells assessed as growth inhibition at 50 ug/mL. The format is cell-based. The procedure, abridged: as §3
The target of data set [13] is T4, Dihydrofolate reductase (Homo sapiens) (UniProt P00374).
T4 sequence (whole entry): T2 sequence (P00374 whole entry)
The experiment in a line: Inhibition of human DHFR at 30 uM by spectrophotometric analysis. Put shortly:
as §1

A short description of data set [14]: Toxicity against human MRC5 cells assessed as growth inhibition at 100 ug/mL. The settings on record: read-out: GI. The format is cell-based. The procedure, abridged:
as §3

For data set [15], the target named is T1, Thymidylate synthase. The experiment in a line: Inhibition of human TS at 50 uM by spectrophotometric analysis. Put shortly:
as §1
Target sequence in this assay (P04818 2-313 limits assumed): as the sequence (P04818 2-313 limits assumed) above

Values after ≈ are worked out from the molar mass of the structure shown. Active and inactive are the calls of the source. The rule behind the calls is not given here.

For the molecule `COC(=O)C1CCN(C(=O)c2ccc(N(C)Cc3cnc4nc(N)nc(N)c4n3)cc2)CC1`, the inhibition entry in [1] is “inactive”.
In general, Ki refers to a dissociation constant, usually derived from enzyme kinetics or from competition with a known ligand. Take `CCc1ccc(NCc2cnc3nc(N)nc(N)c3n2)cc1C(=O)N1CCC(C(=O)OC)CC1`: the inhibition result in data set [2] is “inactive”. Moreover, in data set [3], affinity was put at a Ki of 4.68 µM.
For the molecule `COC(=O)C1CCN(C(=O)c2ccc(NCc3cnc4nc(N)nc(N)c4n3)cc2)CC1`, the inhibitory constant (Ki) result is “Not Active” in data set [4] and 10 µM in data set [3]. The Activity in data set [5] was 24.4%; in [6], 99.6%; in [7], 111.6%. Further, in data set [8], the inhibition entry was “Active”. In addition, the FICI in [9] came out at 0.75. The fractional inhibitory concentration index (FICI) in data set [10] came to 2.05. In addition, in data set [11], the GI50 was 23.4 µg/mL (≈ 53.6 µM).
With `Nc1nc(N)c2nc(CNc3ccc(C(=O)N4CCC(C(=O)O)CC4)cc3)cnc2n1`, in [1], the inhibition entry is “inactive”.
Regarding `CCc1nc(N)nc(N)c1-c1ccc(Cl)cc1` [PYRIMETHAMINE], the Activity in data set [6] was found to be 68%; in data set [7] it was 102.5%. Also, in data set [11], the GI50 is 16.2 µg/mL (≈ 65.1 µM).
For the molecule `NC(=O)C1CCN(C(=O)c2ccc(NCc3cnc4nc(N)nc(N)c4n3)cc2)CC1`, the Activity was 15.7% in data set [5], 121.2% in data set [6] and 88.5% in [7]. Also, in data set [1], the inhibition entry is “inactive”. Also, in data set [11], the GI50 was 51 µg/mL (≈ 121 µM).
With `COC(=O)C1CCN(C(=O)c2ccc(N(CCO)Cc3cnc4nc(N)nc(N)c4n3)cc2)CC1`, in data set [4] (read-out: Ki), the Ki is 64 µM. For the same molecule, the Activity in data set [5] is 12.9%; in data set [6] it was 122.2%; in data set [12], “Non-toxic”; in data set [7], 100.1%.
Regarding `CCOC(=O)CN(Cc1cnc2nc(N)nc(N)c2n1)c1ccc(C(=O)N2CCC(C(=O)OC)CC2)cc1`, the inhibition entry in [13] and in data set [2] was “inactive” in each case. Moreover, the inhibition at 100 ug/mL in data set [14] stood at 28%. In addition, the figures for the Activity in data set [5], in data set [6] and in data set [7] were 21.9%, 100.8% and 102.3%, respectively.
In the case of `COC(=O)C1CCN(C(=O)c2ccc(NCc3cnc4nc(N)nc(N)c4n3)cn2)CC1`, the inhibition entry in data set [13] and in data set [15] was “inactive” throughout. Besides, the Activity in [5] was 17.6%; in data set [6], 103.4%; in data set [12], “Non-toxic”; in [7], 95.6%. In data set [8], the inhibition result is “Active”. Moreover, in [9], the FICI was found to be 0.8. In addition, the fractional inhibitory concentration index (FICI) in data set [10] turned out to be 1.51.
For the molecule `CCc1cc(C(=O)N2CCC(C(=O)OC)CC2)ccc1NCc1cnc2nc(N)nc(N)c2n1`, the inhibition entry in [13] and in data set [2] was “inactive” in each case. Besides, the Activity in [5] is 19.6%; in data set [6], 104.2%; in [7], 90.6%. The GI50 in data set [11] was found to be 21.8 µg/mL (≈ 46.9 µM).
